Laboratory results reported in ChEMBL document CHEMBL1154829, “Iridoids from Fraxinus excelsior with adipocyte differentiation-inhibitory and PPARalpha activation activity” (2010).
The source made the active and inactive calls. The rule behind the calls is not given here.

Columns and labels:
[1] = target: T1, Peroxisome proliferator-activated receptor alpha (Homo sapiens) (UniProt Q07869); test: Activation of PPARalpha transfected into HEK cells at 100 uM by luciferase assay; format: cell-based; details: HEK293
T1 sequence (whole entry): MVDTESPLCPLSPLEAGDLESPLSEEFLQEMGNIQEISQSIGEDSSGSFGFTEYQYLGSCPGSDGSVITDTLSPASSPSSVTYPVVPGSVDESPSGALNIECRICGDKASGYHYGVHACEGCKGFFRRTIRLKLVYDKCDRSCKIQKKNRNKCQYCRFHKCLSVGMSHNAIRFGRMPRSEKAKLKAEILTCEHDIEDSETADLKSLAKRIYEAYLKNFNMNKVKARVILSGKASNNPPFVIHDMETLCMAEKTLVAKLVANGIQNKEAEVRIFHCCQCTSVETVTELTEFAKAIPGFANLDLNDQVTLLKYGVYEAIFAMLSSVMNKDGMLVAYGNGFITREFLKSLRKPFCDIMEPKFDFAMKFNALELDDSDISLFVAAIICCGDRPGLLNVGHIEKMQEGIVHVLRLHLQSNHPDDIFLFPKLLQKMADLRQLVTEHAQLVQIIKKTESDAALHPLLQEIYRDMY
In short: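 HEK cells in DMEM with 10% FBS, 1% penicillin-streptomycin and 2 mM L-glutamine at 37 °C, 5% CO2. Seeded at 80 000/well 24 h before PEI transfection (1 µg plasmid, 4 h). Compounds dissolved in DMSO and added in supplemented DMEM for 48 h. Lysate luciferase read by luminometer, normalized to β-gal, relative to DMSO control. Three independent runs; mean ± SD.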

[2] = target: T2, Solute carrier family 2, facilitated glucose transporter member 4 (Homo sapiens) (UniProt P14672); test: Stimulation of GLUT4 glucose transport
T2 sequence (whole entry): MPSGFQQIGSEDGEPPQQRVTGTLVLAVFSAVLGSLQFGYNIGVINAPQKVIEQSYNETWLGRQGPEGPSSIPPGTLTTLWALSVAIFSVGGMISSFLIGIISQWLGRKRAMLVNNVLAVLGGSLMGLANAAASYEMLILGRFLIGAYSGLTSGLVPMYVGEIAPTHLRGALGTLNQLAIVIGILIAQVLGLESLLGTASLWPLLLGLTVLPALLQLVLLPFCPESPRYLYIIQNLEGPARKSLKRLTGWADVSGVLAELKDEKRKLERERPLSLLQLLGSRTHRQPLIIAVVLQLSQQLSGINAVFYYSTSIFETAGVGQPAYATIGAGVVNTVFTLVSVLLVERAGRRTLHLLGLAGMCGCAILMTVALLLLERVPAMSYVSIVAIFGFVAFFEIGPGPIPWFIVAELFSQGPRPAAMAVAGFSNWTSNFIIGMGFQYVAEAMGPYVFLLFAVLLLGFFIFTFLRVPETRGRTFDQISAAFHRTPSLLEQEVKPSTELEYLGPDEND

[3] = test system: 3T3-L1; test: Inhibition of adipocyte differentiation in mouse 3T3L1 cells assessed as inhibition of 2 deoxy-D[3H]glucose uptake at 0.2 mg/ml […] by scintillation counter relative to control; format: functional
[4] = test system: 3T3-L1; test: Inhibition of adipocyte differentiation in mouse 3T3L1 cells assessed as inhibition of 2 deoxy-D[3H]glucose uptake at 1 mg/ml […] by scintillation counter relative to control; format: functional
[5] = test system: 3T3-L1; test: Inhibition of adipocyte differentiation in mouse 3T3L1 cells assessed as inhibition of 2 deoxy-D[3H]glucose uptake at 0.5 mg/ml after 15 mins by scintillation counter relative to control; format: functional
[6] = test system: 3T3-L1; test: Inhibition of adipocyte differentiation in mouse 3T3L1 cells assessed as inhibition of 2 deoxy-D[3H]glucose uptake at 0.05 mg/ml […] by scintillation counter relative to control; format: functional
[7] = test system: 3T3-L1; test: Inhibition of adipocyte differentiation in mouse 3T3L1 cells assessed as inhibition of 2 deoxy-D[3H]glucose uptake at 0.01 mg/ml […] by scintillation counter relative to control; format: functional
[8] = test system: 3T3-L1; test: Inhibition of adipocyte differentiation in mouse 3T3L1 cells assessed as inhibition of 2 deoxy-D[3H]glucose uptake at 0.1 mg/ml […] by scintillation counter relative to control; format: functional

SMILES	Activity [1]	activation [2]	inhibition at 200 µg/mL [3]	inhibition at 1000 µg/mL [4]	inhibition at 500 µg/mL [5]	inhibition at 50 µg/mL [6]	inhibition at 10 µg/mL [7]	inhibition at 100 µg/mL [8]
O=C(O)C1CN2C(N1)[C@H](O)[C@@H](O)[C@H](O)[C@H]2CO (stereo partly drawn)	21%	inactive	-8.3%	-2.1%	-10.4%	2.3%		
C/C=C1/[C@H](O[C@@H]2O[C@H](CO)[C@@H](O)[C@H](O[C@@H]3O[C@H](CO)[C@@H](O)[C@H](O)[C@H]3O)[C@H]2O)OC=C(C(=O)OC)[C@H]1CC(=O)Oc1ccc(CCO)cc1						-17.1%	77.6%	-49.7%
C/C=C1/[C@H](O[C@@H]2O[C@H](CO[C@@H]3O[C@H](CO)[C@@H](O)[C@H](O)[C@H]3O)[C@@H](O)[C@H](O)[C@H]2O)OC=C(C(=O)OC)[C@H]1CC(=O)OCCc1ccc(O)cc1 [EXCELSIDE B]	24.8%	inactive	-30.8%	-24.3%	-22.7%	-16.7%		
C/C=C1\C(CC(=O)OC[C@H]2O[C@@H](OCCc3ccc(O)cc3)[C@H](O)[C@@H](O)[C@@H]2O)C(C(=O)OC)=CO[C@H]1O[C@@H]1O[C@H](CO)[C@@H](O)[C@H](O)[C@H]1O (stereo partly drawn) [NUZHENIDE]	12.2%	inactive	-28.3%	-38.2%	-27.9%	-15.2%		

Now from value to compound, other results behind:

Activity [1]	activation [2]	SMILES	inhibition at 200 µg/mL [3]	inhibition at 1000 µg/mL [4]	inhibition at 500 µg/mL [5]	inhibition at 50 µg/mL [6]	inhibition at 10 µg/mL [7]	inhibition at 100 µg/mL [8]
	inactive	C/C=C1\[C@H](O[C@@H]2O[C@H](CO)[C@@H](O)[C@H](O)[C@H]2O)OC=C(C(=O)OC)[C@H]1CC(=O)O				-34.8%	-7.9%	-85.2%
	inactive	C/C=C1/[C@H](O[C@@H]2O[C@H](CO[C@@H]3O[C@H](CO)[C@@H](O)[C@H](O)[C@H]3O)[C@@H](O)[C@H](O)[C@H]2O)OC=C(C(=O)OC)[C@H]1CC(=O)OC [EXCELSIDE A]				30.9%	102%	-16.6%
	inactive	C/C=C1/[C@H](O[C@@H]2O[C@H](CO)[C@@H](O)[C@H](O)[C@H]2O)OC=C(C(=O)OC)[C@H]1CC(=O)OCCc1ccc(O)cc1 [LIGSTROSIDE]				-76.4%	-9.3%	-9.8%
27.9%	inactive	C/C=C1\[C@H](O[C@@H]2O[C@H](CO)[C@@H](O)[C@H](O)[C@H]2O)OC=C(C(=O)OC)[C@H]1CC(=O)OC [OLEOSIDE DIMETHYL ESTER]				-7.3%	78.2%	-81%
